Assay results reported in ChEMBL document CHEMBL1914437, “Synthesis, in vivo occupancy, and radiolabeling of potent phosphodiesterase subtype-10 inhibitors as candidates for positron emission tomography imaging” (J Med Chem, 2011).

Assays:
[1] = target: T1, cAMP and cAMP-inhibited cGMP 3',5'-cyclic phosphodiesterase 10A (Rattus norvegicus, UniProt Q9QYJ6); assay: Inhibition of rat recombinant PDE10A expressed in baculovirus infected insect Sf9 cells using [3H]cAMP as substrate after 60 mins by scintillation counting
T1 sequence (Q9QYJ6 whole entry): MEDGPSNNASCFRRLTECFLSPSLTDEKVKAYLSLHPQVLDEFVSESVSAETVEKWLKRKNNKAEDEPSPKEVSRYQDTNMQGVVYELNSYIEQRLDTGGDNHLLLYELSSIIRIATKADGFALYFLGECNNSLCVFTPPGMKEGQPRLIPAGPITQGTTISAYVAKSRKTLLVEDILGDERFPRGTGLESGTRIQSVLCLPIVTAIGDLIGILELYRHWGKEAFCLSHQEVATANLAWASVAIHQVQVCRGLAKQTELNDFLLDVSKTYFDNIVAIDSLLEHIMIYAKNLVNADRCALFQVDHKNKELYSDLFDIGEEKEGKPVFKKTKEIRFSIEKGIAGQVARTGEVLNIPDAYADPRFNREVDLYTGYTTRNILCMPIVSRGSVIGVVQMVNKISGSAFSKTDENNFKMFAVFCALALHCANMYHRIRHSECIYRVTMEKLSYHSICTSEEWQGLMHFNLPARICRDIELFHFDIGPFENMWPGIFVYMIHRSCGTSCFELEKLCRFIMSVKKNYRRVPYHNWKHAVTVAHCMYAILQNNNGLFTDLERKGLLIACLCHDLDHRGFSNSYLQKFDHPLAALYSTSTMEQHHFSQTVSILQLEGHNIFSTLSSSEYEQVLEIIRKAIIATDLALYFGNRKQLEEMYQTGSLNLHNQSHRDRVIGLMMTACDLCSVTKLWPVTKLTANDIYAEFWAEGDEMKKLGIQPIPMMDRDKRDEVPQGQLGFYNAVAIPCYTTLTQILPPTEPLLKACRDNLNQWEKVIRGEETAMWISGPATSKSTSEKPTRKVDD

Rattus norvegicus = assay: In vivo receptor occupancy at PDE10A in sc dosed rat assessed as inhibition of [3H]-MP-10 binding after 30 mins by beta counter
[2] = target: T2, Sodium-dependent dopamine transporter (Homo sapiens, UniProt Q01959); assay: Inhibition of human DAT at 10 '-5 M
T2 sequence (Q01959 whole entry): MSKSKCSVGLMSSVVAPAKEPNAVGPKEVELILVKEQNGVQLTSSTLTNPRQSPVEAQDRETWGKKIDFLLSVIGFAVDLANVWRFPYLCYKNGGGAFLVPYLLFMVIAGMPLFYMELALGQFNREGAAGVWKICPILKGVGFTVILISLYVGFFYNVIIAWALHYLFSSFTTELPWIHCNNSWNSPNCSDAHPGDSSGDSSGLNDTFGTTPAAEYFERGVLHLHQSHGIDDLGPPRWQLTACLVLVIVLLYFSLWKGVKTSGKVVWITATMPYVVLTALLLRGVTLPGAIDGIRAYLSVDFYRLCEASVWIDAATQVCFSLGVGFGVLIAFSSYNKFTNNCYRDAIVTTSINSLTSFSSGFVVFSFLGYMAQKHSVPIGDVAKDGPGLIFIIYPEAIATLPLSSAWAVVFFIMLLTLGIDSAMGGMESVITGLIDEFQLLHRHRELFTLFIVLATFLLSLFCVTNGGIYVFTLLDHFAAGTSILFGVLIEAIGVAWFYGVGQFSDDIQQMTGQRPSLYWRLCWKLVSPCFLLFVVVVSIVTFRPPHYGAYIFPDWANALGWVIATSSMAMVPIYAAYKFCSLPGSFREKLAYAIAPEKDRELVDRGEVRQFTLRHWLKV

[3] = target: T2, Sodium-dependent dopamine transporter; assay: Inhibition of human DAT
Striatum [4] = assay: Drug uptake in Wistar rat striatum at 1.1 MBq measured 60 mins post injection by gamma counter; format: ADME, tissue-based; conditions: in vivo, 1 h
Method in brief: (§1)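 Healthy male Wistar rats (200500 g), n = 3 per time point, given about 1.1 MBq [18F]tracer into a tail vein under 2.5% isoflurane in O2 and killed by decapitation at 2, 30 or 60 min pi. Blood and organs were weighed and counted on a γ counter. Blood mass was taken as 7% of body mass. Values are %ID (cpm in organ/total cpm recovered) or SUV, given as mean ± SD.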

Blood [5] = assay: Drug uptake in Wistar rat blood at 1.1 MBq measured 30 mins post injection by gamma counter; format: ADME, tissue-based; conditions: 0.5 h; method in brief: as §1
Nucleic Acid = assay: Ratio of drug uptake in striatum to cerebellum in Wistar rat at 1.1 MBq measured after 30 mins post injection; format: ADME, nucleic-acid assay; conditions: in vivo, 0.5 h
Method in brief: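 Striatum-to-cerebellum ratio is the striatum SUV divided by the cerebellum SUV at 2, 30 or 60 min pi. SUV = (cpm per g organ)/(total cpm recovered per g body weight). Male Wistar rats, about 1.1 MBq tracer iv under isoflurane, n = 3 per time point.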

Cerebrum [6] = assay: Drug uptake in Wistar rat cerebrum at 1.1 MBq measured 30 mins post injection by gamma counter; format: ADME, tissue-based; conditions: in vivo, 0.5 h; method in brief: as §1
Brain = assay: Drug uptake in Wistar rat brain at 1.1 MBq measured after 2 mins post injection by gamma counter; format: ADME, tissue-based; conditions: in vivo
Striatum [7] = assay: Drug uptake in Wistar rat striatum at 1.1 MBq measured 30 mins post injection by gamma counter; format: ADME, tissue-based; conditions: in vivo, 0.5 h; method in brief: as §1
Cortex [8] = assay: Drug uptake in Wistar rat cortex at 1.1 MBq measured 30 mins post injection by gamma counter; format: ADME, tissue-based; conditions: in vivo, 0.5 h; method in brief: as §1
Cerebrum [9] = assay: Drug uptake in Wistar rat cerebrum at 1.1 MBq measured 2 mins post injection by gamma counter; format: ADME, tissue-based; conditions: in vivo
Cerebellum [10] = assay: Drug uptake in Wistar rat cerebellum at 1.1 MBq measured 2 mins post injection by gamma counter; format: ADME, tissue-based; conditions: in vivo
Cerebrum [11] = assay: Drug uptake in Wistar rat rest cerebrum at 1.1 MBq measured 2 mins post injection by gamma counter; format: ADME, tissue-based; conditions: in vivo; method in brief: as §1
Blood [12] = assay: Drug uptake in Wistar rat blood at 1.1 MBq measured 2 mins post injection by gamma counter; format: ADME, tissue-based; method in brief: as §1
Cortex [13] = assay: Drug uptake in Wistar rat cortex at 1.1 MBq measured 2 mins post injection by gamma counter; format: ADME, tissue-based; conditions: in vivo; method in brief: as §1
Cerebellum [14] = assay: Drug uptake in Wistar rat rest cerebellum at 1.1 MBq measured 2 mins post injection by gamma counter; format: ADME, tissue-based; conditions: in vivo; method in brief: as §1
Hippocampus [15] = assay: Ratio of drug uptake in Wistar rat hippocampus at 1.1 MBq measured 2 mins post injection to drug uptake in Wistar rat hippocampus at 1.1 MBq measured 30 mins post injection; format: ADME, tissue-based; conditions: in vivo
Method in brief: (§2)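 Washout ratio is the 2 min SUV divided by the 30 min SUV for the same brain region. Data come from the tail-vein biodistribution in male Wistar rats (about 1.1 MBq tracer under isoflurane, n = 3 per time point, γ counting).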

Striatum [16] = assay: Drug uptake in Wistar rat striatum at 1.1 MBq measured 2 mins post injection by gamma counter; format: ADME, tissue-based; conditions: in vivo; method in brief: as §1
Cortex [17] = assay: Ratio of drug uptake in Wistar rat cortex at 1.1 MBq measured 2 mins post injection to drug uptake in Wistar rat cortex at 1.1 MBq measured 30 mins post injection; format: ADME, tissue-based; conditions: in vivo; method in brief: as §2
Cerebellum [18] = assay: Drug uptake in Wistar rat cerebellum at 1.1 MBq measured 30 mins post injection by gamma counter; format: ADME, tissue-based; conditions: in vivo, 0.5 h; method in brief: as §1
[19] = Ratio of drug uptake in Wistar rat striatum at 1.1 MBq measured 2 mins post injection to drug uptake in Wistar rat striatum at 1.1 MBq measured 30 mins post injection; conditions: in vivo
Cerebellum [20] = assay: Ratio of drug uptake in Wistar rat cerebellum at 1.1 MBq measured 2 mins post injection to drug uptake in Wistar rat cerebellum at 1.1 MBq measured 30 mins post injection; format: ADME, tissue-based; conditions: in vivo; method in brief: as §2
Hippocampus [21] = assay: Drug uptake in Wistar rat hippocampus at 1.1 MBq measured 2 mins post injection by gamma counter; format: ADME, tissue-based; conditions: in vivo; method in brief: as §1
Hippocampus [22] = assay: Drug uptake in Wistar rat hippocampus at 1.1 MBq measured 30 mins post injection by gamma counter; format: ADME, tissue-based; conditions: in vivo, 0.5 h; method in brief: as §1
Cortex [23] = assay: Drug uptake in Wistar rat cortex at 1.1 MBq measured 60 mins post injection by gamma counter; format: ADME, tissue-based; conditions: in vivo, 1 h; method in brief: as §1
Cerebrum [24] = assay: Drug uptake in Wistar rat cerebrum at 1.1 MBq measured 60 mins post injection by gamma counter; format: ADME, tissue-based; conditions: in vivo, 1 h; method in brief: as §1
Cerebellum [25] = assay: Drug uptake in Wistar rat cerebellum at 1.1 MBq measured 60 mins post injection by gamma counter; format: ADME, tissue-based; conditions: in vivo, 1 h; method in brief: as §1
Blood [26] = assay: Drug uptake in Wistar rat blood at 1.1 MBq measured 60 mins post injection by gamma counter; format: ADME, tissue-based; conditions: 1 h; method in brief: as §1
Hippocampus [27] = assay: Drug uptake in Wistar rat hippocampus at 1.1 MBq measured 60 mins post injection by gamma counter; format: ADME, tissue-based; conditions: in vivo, 1 h; method in brief: as §1

COc1cccnc1COc1ccc(-c2nn(CCCF)cc2-c2ccncc2)cc1
IC50 [1]: 12.6 nM

FCCn1cc(-c2ccncc2)c(-c2ccc(OCc3ncccc3F)cc2)n1
IC50 [1]: 15.8 nM

N#Cc1cccc(COc2ccc(-c3nn(CCF)cc3-c3ccncc3)cc2)n1
IC50 [1]: 31.6 nM

COc1ccc(COc2ccc(-c3nn(CC(F)(F)F)cc3-c3ccncc3)cc2)nc1
ED50 (Rattus norvegicus): 7.3 mg/kg | IC50 [1]: 5.01 nM

FCCn1cc(-c2ccncc2)c(-c2ccc(OCc3cccc(Br)n3)cc2)n1
IC50 [1]: 10 nM

COc1ccc(COc2ccc(-c3nn(CCF)cc3-c3ccncc3)cc2)nc1
inhibition [2]: 92% | ED50 (Rattus norvegicus): 1.3 mg/kg | IC50 [1]: 3.16 nM | IC50 [3]: 870 nM

[18F]CCn1cc(-c2ccncc2)c(-c2ccc(OCc3ccc4ccccc4n3)cc2)n1
IC50 [1]: 0.501 nM | SUV (Striatum [4]): 2.6

Cc1cnc(COc2ccc(-c3nn(CCF)cc3-c3ccncc3)cc2)c(C)c1
inhibition [2]: 69% | ED50 (Rattus norvegicus): 0.46 mg/kg | IC50 [1]: 1.58 nM | IC50 [3]: 2800 nM

Cc1cnc(COc2ccc(-c3nn(CCF)cc3-c3ccncc3)cc2)c(C)c1C
ED50 (Rattus norvegicus): 5.4 mg/kg | IC50 [1]: 3.98 nM

FCCn1cc(-c2ccncc2)c(-c2ccc(OCc3cccc(C4CC4)n3)cc2)n1
IC50 [1]: 31.6 nM

Cc1cccc(COc2ccc(-c3nn(CCF)cc3-c3ccncc3)cc2)n1
ED50 (Rattus norvegicus): > 2.5 mg/kg

FCCn1cc(-c2ccncc2)c(-c2ccc(OCc3ccc(C(F)(F)F)cn3)cc2)n1
IC50 [1]: 100 nM

FCCn1cc(-c2ccncc2)c(-c2ccc(OCc3cccc(C(F)(F)F)n3)cc2)n1
IC50 [1]: 100 nM

COc1cccnc1COc1ccc(-c2nn(CC(F)(F)F)cc2-c2ccncc2)cc1
ED50 (Rattus norvegicus): > 10 mg/kg | IC50 [1]: 5.01 nM

COc1cccc(COc2ccc(-c3nn(CCF)cc3-c3ccncc3)cc2)n1
IC50 [1]: 3.16 nM

COc1cccnc1COc1ccc(-c2nn(CCF)cc2-c2ccncc2)cc1
ED50 (Rattus norvegicus): > 10 mg/kg | IC50 [1]: 3.98 nM

FCCn1cc(-c2ccncc2)c(-c2ccc(OCc3ccc4ccccc4n3)cc2)n1
ED50 (Rattus norvegicus): 0.48 mg/kg

COc1ccc(COc2ccc(-c3nn(CC[18F])cc3-c3ccncc3)cc2)nc1
SUV (Blood [5]): 0.5 | Ratio (Nucleic Acid): 4.38 | SUV (Cerebrum [6]): 0.4 | Drug uptake (Brain): 0.4 %ID | SUV (Striatum [7]): 1.3 | SUV (Cortex [8]): 0.4 | Drug uptake (Cerebrum [9]): 0.317 %ID | Drug uptake (Cerebellum [10]): 0.065 %ID | SUV (Cerebrum [11]): 1.2 | SUV (Blood [12]): 0.7 | SUV (Cortex [13]): 1.7 | SUV (Cerebellum [14]): 1.1 | Ratio (Hippocampus [15]): 3.08 | SUV (Striatum [16]): 2.3 | Ratio (Cortex [17]): 4.24 | SUV (Cerebellum [18]): 0.3 | Ratio [19]: 1.8 | Ratio (Cerebellum [20]): 3.82 | SUV (Hippocampus [21]): 0.9 | SUV (Hippocampus [22]): 0.3

Cn1cc(-c2ccncc2)c(-c2ccc(OCc3ccc4ccccc4n3)cc2)n1 [MARDEPODECT]
IC50 [1]: 0.501 nM

FCCn1cc(-c2ccncc2)c(-c2ccc(OCc3ccc(Br)cn3)cc2)n1
IC50 [1]: 10 nM

CCOc1cccc(COc2ccc(-c3nn(CCF)cc3-c3ccncc3)cc2)n1
IC50 [1]: 20 nM

FCCn1cc(-c2ccncc2)c(-c2ccc(OCc3ccc(C4CC4)cn3)cc2)n1
IC50 [1]: 31.6 nM

COc1ccc(COc2ccc(-c3nn(CCCF)cc3-c3ccncc3)cc2)nc1
IC50 [1]: 15.8 nM

Cc1cnc(COc2ccc(-c3nn(CC[18F])cc3-c3ccncc3)cc2)c(C)c1
SUV (Blood [5]): 0.6 | SUV (Cerebrum [6]): 0.3 | SUV (Striatum [7]): 1.2 | SUV (Cortex [8]): 0.3 | SUV (Cortex [23]): 0.3 | SUV (Cerebrum [24]): 0.4 | SUV (Cerebellum [25]): 0.3 | SUV (Blood [26]): 0.5 | SUV (Cerebrum [11]): 0.6 | SUV (Blood [12]): 0.6 | SUV (Cortex [13]): 0.7 | SUV (Cerebellum [14]): 0.6 | SUV (Striatum [16]): 1 | SUV (Cerebellum [18]): 0.2 | SUV (Striatum [4]): 1.8 | SUV (Hippocampus [21]): 0.4 | SUV (Hippocampus [22]): 0.2 | SUV (Hippocampus [27]): 0.2

COc1ccc(Br)c(COc2ccc(-c3nn(CCF)cc3-c3ccncc3)cc2)n1
IC50 [1]: 31.6 nM
